According to ChEMBL document CHEMBL6114987, “Identification of the first-in-class dual inhibitor targeting BAG3 and HSP70 proteins to disrupt multiple chaperone pathways” (Eur J Med Chem, 2025):
Each block holds one molecule with its values, some of them ahead of it. Active and inactive are the calls of the source. The calls are words filed in the database; no cut-off is given here.

Experiments:
[1] = target: T1, BAG family molecular chaperone regulator 3 (Homo sapiens, UniProt O95817); assay: Binding affinity to full length recombinant human BAG3 assessed as dissociation constant by SPR analysis
[2] = (§1) Binding affinity to recombinant human HSP70 assessed as dissociation constant by SPR analysis
Method in brief: (§2)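 HSP70 amine-coupled on CM5 chip from 0.045 µg µl⁻¹ in 10 mM acetate pH 4.5, density 20 kRU, with unmodified reference surface. Compounds from 10 mM DMSO stocks diluted 1:20 in PBS-P (final 5.0 % DMSO), 10 concentrations by 1:2 dilution spanning 0–100 µM. Run at 25 °C, 20 µL/min, 90 s association, 400 s dissociation; KD reported ± SD.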

Homo sapiens [3] = organism: Homo sapiens; assay: Inhibition of Hsp70 (unknown origin) ATPase activity assessed as residual activity at 10 uM by ATPase activity incubated for 1 hr by ADP-glo assay relative to control
Method in brief: (§3)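 HSP70 ATPase assay by ADP-Glo. HSP70 plus HSP40 pre-incubated with compound for 30 min at RT, then ATP added and reacted 1 h at 30 °C with 1 % DMSO final. ADP-Glo reagent added for 1 h, then detection reagent for 20 min, and luminescence read. Activity scaled between no-compound (100 %) and no-HSP70 (0 %) wells; run in duplicates.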

Homo sapiens [4] = organism: Homo sapiens; assay: Inhibition of Hsp70 (unknown origin) ATPase activity assessed as residual activity at 50 uM by ATPase activity incubated for 1 hr by ADP-glo assay relative to control; method in brief: as §3
HeLa [5] = assay: Induction of cell cycle arrest in human HeLa cells assessed as increase in hypodiploid nuclei incubated for 72 hrs by PI staining based flow cytometry analysis; type: functional; conditions: dose 1-10 µM
Method in brief: (§4)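 HeLa cells (1×10^5/well) adhered 24 h, then treated 72 h with 10, 25 and 50 μM (reference inhibitor 1, 5, 10 μM), with 0.1 % DMSO negative and 10 % positive controls. Dead and live cells pooled, stained with 50 mg/L PI in 0.1 % citrate/0.1 % Triton X-100 for 30 min at 4 °C in the dark. Sub-G0/G1 percentage measured by flow cytometry, debris gated out.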

HeLa [6] = assay: Induction of apoptosis in human HeLa cells assessed as increase in apoptotic cells at 20 uM incubated for 72 hrs by Annexin V-FITC/PI staining based flow cytometry analysis relative to control; type: functional
Method in brief: (§5)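 HeLa cells (2×10^4) incubated 72 h at 20–50 μM. Stained with Annexin V-FITC and PI for 15 min at RT, then analysed by flow cytometry. Reported as percentage of live, apoptotic and necrotic cells versus control, mean ± SD of three independent experiments.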

HeLa [7] = assay: Upregulation of p21 expression in human HeLa cells incubated for 72 hrs by flow cytometry analysis; type: functional, cell-based; conditions: dose 10-50 µM
Method in brief: (§6)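 HeLa cells (2.5×10^5/well) treated 24 h after seeding for 72 h at 10, 25, 50 μM (reference inhibitor 10 μM) or 0.1 % DMSO. Fixed in 1 % formaldehyde (20 min, 4 °C), permeabilized with 0.1 % Triton, stained with anti-caspase 3, anti-caspase 9 or anti-p21 plus secondary antibodies. Read by flow cytometry as percentage of positive cells.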

HaCaT [8] = assay: Cytotoxicity against human HaCaT cells assessed as mortality at 10 to 50 uM incubated for 72 hrs by MTT assay; type: toxicity, cell-based; conditions: dose 10-50 µM
HaCaT [9] = assay: Cytotoxicity against human HaCaT cells at 10 to 50 uM incubated for 72 hrs by MTT assay; type: toxicity, cell-based; conditions: dose 10-50 µM
Method in brief: (§7)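 HaCaT keratinocytes seeded at 5.0×10^3 cells/well in triplicate and allowed to attach for 24 h. Exposed to 10 and 50 μM for 24, 48 or 72 h with 0.1 % DMSO control, then read by MTT reduction (3 h, 37 °C) with absorbance at 570 nm.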

HeLa [10] = assay: Cytotoxicity against human HeLa cells assessed as mortality rate at 10 to 50 uM incubated for 72 hrs by MTT assay relative to control; type: functional; conditions: dose 10-50 µM
Method in brief: (§8)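 MTT reduction assay. Cells grown in DMEM/high glucose with 10 % FBS, 2 mM glutamine and penicillin/streptomycin at 37 °C, 5 % CO2. HeLa seeded at 3.5×10^3 and HaCaT at 5.0×10^3 cells/well, in triplicate. After 24 h attachment, compounds added at 10 and 50 μM for 72 h. Controls: 0.1 % DMSO (negative) and 10 % DMSO (positive). MTT added for 3 h at 37 °C, formazan dissolved in DMF/SDS (pH 4.5), absorbance read at 570 nm. Three independent experiments.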

HeLa [11] = assay: Induction of apoptosis in human HeLa cells assessed as increase in apoptotic cells at 50 uM incubated for 72 hrs by Annexin V-FITC/PI staining based flow cytometry analysis relative to control; type: functional; method in brief: as §5
HeLa [12] = assay: Cytotoxicity against human HeLa cells assessed as cell viability incubated for 72 hrs by MTT assay
HeLa [13] = assay: Downregulation of FOXM1 expression in human HeLa cells at 50 uM incubated for 72 hrs by Western blot analysis; type: functional, cell-based
HeLa [14] = assay: Downregulation of FOXM1 expression in human HeLa cells incubated for 72 hrs by Western blot analysis; type: functional, cell-based
Method in brief: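 HeLa cells treated 72 h at 30 and 15 μM. Lysates (30 μg protein) separated on 10 % SDS-PAGE and blotted with anti-FOXM1 (1:500), β-tubulin as loading control. Detection by ECL, quantified by densitometry.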

HeLa [15] = assay: Induction of cell cycle arrest in human HeLa cells assessed as increase in hypodiploid nuclei at 10 to 50 uM incubated for 72 hrs by PI staining based flow cytometry analysis; type: functional; conditions: dose 10-50 µM; method in brief: as §4
HeLa [16] = assay: Induction of apoptosis in human HeLa cells assessed as increase in caspase 9 expression incubated for 72 hrs by flow cytometry analysis; type: functional, cell-based; conditions: dose 10-50 µM; method in brief: as §6
HaCaT [17] = assay: Cytotoxicity against human HaCaT cells at 10 to 50 uM incubated for 24 hrs by MTT assay; type: toxicity, cell-based; conditions: dose 10-50 µM; method in brief: as §7
HeLa [18] = assay: Induction of apoptosis in human HeLa cells assessed as increase in caspase 3 expression incubated for 72 hrs by flow cytometry analysis; type: functional, cell-based; conditions: dose 10-50 µM; method in brief: as §6
HeLa [19] = assay: Induction of apoptosis in human HeLa cells assessed as increase in apoptotic cells incubated for 72 hrs by Annexin V-FITC/PI staining based flow cytometry analysis; type: functional, cell-based; conditions: dose 20-50 µM; method in brief: as §5
HaCaT [20] = assay: Cytotoxicity against human HaCaT cells at 10 to 50 uM incubated for 48 hrs by MTT assay; type: toxicity, cell-based; conditions: dose 10-50 µM; method in brief: as §7
HeLa [21] = assay: Induction of apoptosis in human HeLa cells assessed as increase in apoptotic cells at 30 uM incubated for 72 hrs by Annexin V-FITC/PI staining based flow cytometry analysis relative to control; type: functional; method in brief: as §5
A-375 = assay: Cytotoxicity against human A-375 cells assessed as cell viability incubated for 72 hrs by MTT assay; type: functional, cell-based; conditions: A-375, 72 h
Homo sapiens [22] = organism: Homo sapiens; assay: as §1; method in brief: as §2
A549 = assay: Cytotoxicity against human A549 cells assessed as cell viability incubated for 72 hrs by MTT assay; type: functional, cell-based; conditions: A549, 72 h
[23] = Solubility of compound; type: physicochemical
[24] = target: T1, BAG family molecular chaperone regulator 3; assay: Binding affinity to recombinant human BAG3 domain assessed as dissociation constant by SPR analysis
HaCaT [25] = assay: Cytotoxicity against human HaCaT cells assessed as mortality rate at 50 uM incubated for 72 hrs by MTT assay relative to control; type: toxicity, cell-based; method in brief: as §8

T1 sequence (O95817 whole entry): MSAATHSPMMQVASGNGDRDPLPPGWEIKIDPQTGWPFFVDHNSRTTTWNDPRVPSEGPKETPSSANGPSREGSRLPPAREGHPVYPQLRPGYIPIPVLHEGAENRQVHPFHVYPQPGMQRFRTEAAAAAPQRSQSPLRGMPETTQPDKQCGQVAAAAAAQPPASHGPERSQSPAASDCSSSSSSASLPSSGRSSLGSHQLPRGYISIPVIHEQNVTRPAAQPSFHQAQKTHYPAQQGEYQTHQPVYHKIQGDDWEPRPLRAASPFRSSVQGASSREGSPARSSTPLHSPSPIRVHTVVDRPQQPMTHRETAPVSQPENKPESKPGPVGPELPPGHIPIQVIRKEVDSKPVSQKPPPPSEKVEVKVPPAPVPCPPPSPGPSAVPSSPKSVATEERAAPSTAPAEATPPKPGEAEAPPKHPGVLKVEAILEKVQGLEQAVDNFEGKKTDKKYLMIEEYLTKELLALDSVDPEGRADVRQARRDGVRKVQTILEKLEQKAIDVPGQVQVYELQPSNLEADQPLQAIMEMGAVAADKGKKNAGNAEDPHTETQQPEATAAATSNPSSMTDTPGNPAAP

Activity [1]: inactive
SMILES: Cc1ccc(S(=O)(=O)CNC(=O)C(c2ccccc2Br)N(Cc2ccccc2)C(=O)Cn2cc(-c3ccccc3)nn2)cc1 (stereo not given)

Activity [1]: inactive
SMILES: CCCCNC(=O)C(c1ccccc1Br)N(Cc1ccccc1)C(=O)Cn1cc(-c2ccccc2)nn1 (stereo not given)

Kd [2]: 41 µM
Activity (Homo sapiens [3]): 30%
Activity (Homo sapiens [4]): 43%
Activity [1]: inactive
SMILES: CCn1c(=O)/c(=C2\Sc3ccccc3N2C)s/c1=C\c1cccc[n+]1C
Activity (HeLa [5]): Dose-dependent-effect

Activity [1]: inactive
SMILES: CCCCNC(=O)C(c1cc(O)ccc1Br)N(CC(C)CC)C(=O)Cn1cc(-c2cccc(OC)c2)nn1 (stereo not given)

Activity [1]: inactive
SMILES: CCCCNC(=O)C(c1ccccc1Br)N(CC(C)CC)C(=O)Cn1cc(CCC(C)C)nn1 (stereo not given)

solubility [23]: Insoluble
SMILES: CCCCNC(=O)C(c1ccc(C(F)(F)F)cc1)N(CCC)C(=O)Cn1cc(-c2cccc(C)c2)nn1 (stereo not given)

Activity [1]: inactive
SMILES: CCCCNC(=O)C(c1ccccc1Br)N(Cc1ccccc1)C(=O)Cn1cc(CCC(C)C)nn1 (stereo not given)

Kd [24]: Not_determined
Activity [1]: inactive
SMILES: CCCCNC(=O)C(c1ccc(Cl)nc1)N(CC(C)CC)C(=O)Cn1cc(C(C)(O)c2ccc(F)cc2)nn1 (stereo not given)

Further lines, the molecule ahead of its results:

SMILES: CCCCNC(=O)C(c1c(Br)ccnc1Cl)N(CC(C)CC)C(=O)Cn1cc(-c2cccc(O)c2)nn1 (stereo not given)
Activity [1]: inactive

SMILES: CCCCNC(=O)C(c1c[nH]c(=O)[nH]c1=O)N(CC(C)CC)C(=O)Cn1cc(-c2cc(C)c(C)cc2C)nn1 (stereo not given)
Activity (HeLa [6]): 18.6%
Activity (HeLa [7]): Dose-dependent-effect
Activity (HaCaT [8]): Non-toxic
Kd [2]: 33.8 µM
Activity (HaCaT [9]): Non-toxic
mortality (HeLa [10]): 70%
Activity (HeLa [11]): 26.2%
IC50 (HeLa [12]): 49.5 µM
Activity (Homo sapiens [3]): 20%
Activity (HeLa [13]): inactive
Activity (HeLa [14]): Dose-dependent-effect
Activity (HeLa [15]): Active
Activity (Homo sapiens [4]): 40%
Activity (HeLa [16]): Dose-dependent-effect
Activity (HaCaT [17]): Non-toxic
Activity (HeLa [18]): Dose-dependent-effect
Activity (HeLa [19]): Dose-dependent-effect
Activity (HaCaT [20]): Non-toxic
Activity (HeLa [21]): 23%

SMILES: CCOC(=O)CN1C(=O)S/C(=C\c2ccc(O)c(O)c2)C1=O
IC50 (A-375): 16.6 µM
Activity (Homo sapiens [22]): inactive
IC50 (HeLa [12]): > 50 µM
IC50 (A549): 32.3 µM

SMILES: CCCCNC(=O)C(c1ccccc1Br)N(C(=O)Cn1cc(CCC(C)C)nn1)c1ccc(Cl)cc1 (stereo not given)
Activity [1]: inactive

SMILES: CCCCNC(=O)C(c1ccc2cn[nH]c2c1)N(CC(C)CC)C(=O)Cn1cc(-c2cc(C)ccc2C)nn1 (stereo not given)
mortality (HeLa [10]): 70%
mortality (HaCaT [25]): 60%
